Experimental data taken from ChEMBL document CHEMBL4414678, “Structure Determination, Functional Characterization, and Biosynthetic Implications of Nybomycin Metabolites from a Mining Reclamation Site-Associated Streptomyces” (J Nat Prod, 2019).
In brackets after ≈: the same amount, converted by molar mass. Activity calls are given as the source filed them. No cut-off for these calls is given here. Starred links: 1 amine or outer side, 2 acyl side, 3 side chain; linkers in the order of their positions; H or OH if unused. Positions of bridges follow the written chain, without caps; N, C: chain ends. Non-standard residues stand in square brackets, D forms with d. Residues, ends and D or L forms follow the SMILES beside them. Chains are numbered I, II in the order given. Actinocin(1to9) = Cc1c2oc3c(C)ccc(C(=O)[*:2])c3nc-2c(C(=O)[*:1])c(N)c1=O; NMeV = CN[C@H](C(=O)O)C(C)C; Sar = CNCC(=O)O

Columns and labels:
Bacillus subtilis = assay: Antibacterial activity against Bacillus subtilis ATCC 6633 after 16 to 48 hrs; assay type: functional
In short: (§1)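 MIC determined against each bacterial strain after 16–48 h incubation, in triplicate. DMSO vehicle was the negative control, and kanamycin and ampicillin were the positive controls.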

Saccharomyces cerevisiae = assay: Antifungal activity against Saccharomyces cerevisiae ATCC 204508 after 16 to 48 hrs; assay type: functional
In short: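 MIC determined against the S. cerevisiae strain after 16–48 h incubation, in triplicate. DMSO vehicle was the negative control and amphotericin B the positive control.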

A549 [1] = assay: Antiproliferative activity against human A549 cells assessed as reduction in cell viability after 72 hrs by alamar blue assay; assay type: functional, cell-based; details: A549, 72 h
In short: (§2)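 Cancer cell viability measured after 72 h exposure, in triplicate, and EC50/IC50 derived. DMSO served as the negative control. Positive controls were actinomycin D at 20 μM and H2O2 at 2 mM, each taken as 0% viable cells.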

Micrococcus luteus = assay: Antibacterial activity against Micrococcus luteus ATCC 15307 after 16 to 48 hrs; assay type: functional; in short: as §1
Staphylococcus aureus = assay: Antibacterial activity against Staphylococcus aureus ATCC 6538 after 16 to 48 hrs; assay type: functional; in short: as §1
PC-3 [2] = assay: Antiproliferative activity against human PC3 cells assessed as reduction in cell viability after 72 hrs by alamar blue assay; assay type: functional, cell-based; details: PC-3, 72 h; in short: as §2
Salmonella enterica = assay: Antibacterial activity against Salmonella enterica ATCC 10708 after 16 to 48 hrs; assay type: functional; in short: as §1
Escherichia coli = assay: Antibacterial activity against Escherichia coli ATCC 12435 after 16 to 48 hrs; assay type: functional; in short: as §1
Mycolicibacterium aurum = assay: Antibacterial activity against Mycobacterium aurum ATCC 23366 after 16 to 48 hrs; assay type: functional; in short: as §1
[3] = target: Eukaryotic translation initiation factor 4E-binding protein 1 (Homo sapiens) (UniProt Q13541); assay: Inhibition of 4E-BP1 phosphorylation in human HCT116 cells at 1 uM after 6 hrs by Western blot analysis; assay type: cell-based
In short: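 HCT116 cells treated for 6 h with compound at 1 or 2 μM, or with DMSO as negative control. Lysates analysed by Western blot for phosphorylated 4E-BP1 alongside related proteins.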

Ambystoma mexicanum = assay: Toxicity in axolotl embryo at 1 uM after 7 days by tail regeneration assay; assay type: organism-based; details: in vivo, 168 h
In short: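 Axolotl embryos (Ambystoma Genetic Stock Center) had the tail amputated and were exposed to 1 μM compound. Regeneration, judged by a rounded tail tip, was scored at 7 days post-amputation. DMSO vehicle was the negative control and geldanamycin the positive control.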

PC-3 [4] = assay: Antiproliferative activity against human PC3 cells assessed as cell viability at 20 uM after 72 hrs by alamar blue assay relative to control; assay type: functional; details: PC-3, 72 h, read-out: Activity
A549 [5] = assay: Antiproliferative activity against human A549 cells assessed as cell viability at 20 uM after 72 hrs by alamar blue assay relative to control; assay type: functional; details: A549, 72 h, read-out: Activity

Sequence of Eukaryotic translation initiation factor 4E-binding protein 1 (Homo sapiens) (Q13541 whole entry): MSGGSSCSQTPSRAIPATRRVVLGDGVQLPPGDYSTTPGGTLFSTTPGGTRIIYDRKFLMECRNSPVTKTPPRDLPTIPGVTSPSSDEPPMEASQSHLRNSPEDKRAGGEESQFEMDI

MIC (Bacillus subtilis) | MIC (Saccharomyces cerevisiae) | EC50 (A549 [1]) | MIC (Micrococcus luteus) | MIC (Staphylococcus aureus) | EC50 (PC-3 [2]) | MIC (Salmonella enterica) | MIC (Escherichia coli) | MIC (Mycolicibacterium aurum) | inhibition [3] | SMILES | Activity (Ambystoma mexicanum) | viability at 20 µM (PC-3 [4]) | viability at 20 µM (A549 [5])
> 24 µM | > 24 µM | > 100 µM | > 24 µM | > 24 µM | > 100 µM | > 24 µM | > 24 µM | > 24 µM |  | Cc1cc(=O)n2c3c(c4c(cc13)c(C(=O)O)cc(=O)n4C)OC2 |  |  | 
0.4 µM (≈ 0.215 µg/mL) | > 24 µM | > 100 µM | 1.5 µM (≈ 0.805 µg/mL) | 3 µM (≈ 1.61 µg/mL) | > 100 µM | > 24 µM | > 24 µM | > 24 µM |  | COC(=O)c1cc2cc(CCc3cc4c(o3)C(=O)c3c(O)c(OC)cc(OC)c3C4=O)c(O)c(O)c2c(=O)o1 |  |  | 
 |  |  |  |  |  |  |  | 2 µM (≈ 1.65 µg/mL) |  | CO[C@H]1/C=C/O[C@@]2(C)Oc3c(C)c(O)c4c(O)c(c(/C=N/N5CCN(C)CC5)c(O)c4c3C2=O)NC(=O)/C(C)=C\C=C\[C@H](C)[C@H](O)[C@@H](C)[C@@H](O)[C@@H](C)[C@H](OC(C)=O)[C@@H]1C [RIFAMPIN] |  |  | 
2 µM (≈ 0.969 µg/mL) |  |  | 15 µM (≈ 7.27 µg/mL) | 7.5 µM (≈ 3.63 µg/mL) |  | 14 µM (≈ 6.78 µg/mL) | 7.5 µM (≈ 3.63 µg/mL) |  |  | NC[C@H]1O[C@H](O[C@H]2[C@H](O)[C@@H](O[C@H]3O[C@H](CO)[C@@H](O)[C@H](N)[C@H]3O)[C@H](N)C[C@@H]2N)[C@H](O)[C@@H](O)[C@@H]1O [KANAMYCIN] |  |  | 
12 µM (≈ 6.44 µg/mL) | 12 µM (≈ 6.44 µg/mL) | > 100 µM | 6 µM (≈ 3.22 µg/mL) | 12 µM (≈ 6.44 µg/mL) | > 100 µM | > 24 µM | > 24 µM | > 24 µM |  | COC(=O)c1cc2cc3c(c(O)c2c(=O)o1)O[C@]1(CC3)CC2=C(O1)C(=O)c1c(O)c(OC)cc(OC)c1C2=O |  |  | 
 |  |  | 25 µM (≈ 8.74 µg/mL) | 12 µM (≈ 4.19 µg/mL) |  | 25 µM (≈ 8.74 µg/mL) | 25 µM (≈ 8.74 µg/mL) |  |  | CC1(C)S[C@@H]2[C@H](NC(=O)[C@H](N)c3ccccc3)C(=O)N2[C@H]1C(=O)O [AMPICILLIN] |  |  | 
12 µM (≈ 3.41 µg/mL) | > 24 µM | 0.25 µM | 12 µM (≈ 3.41 µg/mL) | 12 µM (≈ 3.41 µg/mL) | 0.15 µM | > 24 µM | > 24 µM | > 24 µM | Active | Cc1cc(=O)[nH]c2c1C(=O)c1c(C)cc(=O)n(C)c1C2=O |  |  | 
> 24 µM | > 24 µM | > 100 µM | > 24 µM | > 24 µM | > 100 µM | > 24 µM | > 24 µM | > 24 µM |  | Cc1cc(=O)[nH]c2c(O)c3c(cc12)c(CO)cc(=O)n3C |  |  | 
12 µM (≈ 3.58 µg/mL) | > 24 µM | > 100 µM | 12 µM (≈ 3.58 µg/mL) | > 24 µM | > 100 µM | > 24 µM | > 24 µM | > 24 µM |  | Cc1cc(=O)n2c3c(c4c(cc13)c(CO)cc(=O)n4C)OC2 |  |  | 
0.02 µM (≈ 0.0104 µg/mL) | 3 µM (≈ 1.57 µg/mL) | > 100 µM | 0.15 µM (≈ 0.0784 µg/mL) | 0.075 µM (≈ 0.0392 µg/mL) | > 100 µM | > 24 µM | > 24 µM | 12 µM (≈ 6.27 µg/mL) |  | COC(=O)c1cc2cc3c(c(O)c2c(=O)o1)O[C@]1(CC3)Cc2c(O)c3c(c(O)c2O1)C(=O)C(OC)=CC3=O | Non-Toxic |  | 
 |  |  |  |  |  |  |  |  |  | Cc1c2oc3c(C)ccc(C(=O)N[C@@H]4C(=O)N[C@H](C(C)C)C(=O)N5CCC[C@H]5C(=O)N(C)CC(=O)N(C)[C@@H](C(C)C)C(=O)O[C@@H]4C)c3nc-2c(C(=O)N[C@@H]2C(=O)N[C@H](C(C)C)C(=O)N3CCC[C@H]3C(=O)N(C)CC(=O)N(C)[C@@H](C(C)C)C(=O)O[C@@H]2C)c(N)c1=O [DACTINOMYCIN] (I: T[dV]P[Sar][NMeV] / II: T[dV]P[Sar][NMeV]; ester I:1-I:C, II:1-II:C; linker I:N-II:N via Actinocin(1to9)) |  | 0% | 0%
6 µM (≈ 1.71 µg/mL) | > 24 µM | 15.2 µM | 12 µM (≈ 3.41 µg/mL) | 12 µM (≈ 3.41 µg/mL) | 1.14 µM | > 24 µM | > 24 µM | > 24 µM |  | Cc1cc(=O)n(C)c2c(O)c3c(cc12)c(C)cc(=O)n3C |  |  | 
 | 2 µM (≈ 1.85 µg/mL) |  |  |  |  |  |  |  |  | C[C@@H]1[C@H](O)[C@@H](C)/C=C/C=C/C=C/C=C/C=C/C=C/C=C/[C@H](O[C@@H]2O[C@H](C)[C@@H](O)[C@H](N)[C@@H]2O)C[C@@H]2O[C@](O)(C[C@@H](O)C[C@@H](O)[C@H](O)CC[C@@H](O)C[C@@H](O)CC(=O)O[C@H]1C)C[C@H](O)[C@H]2C(=O)O [AMPHOTERICIN B] |  |  | 
> 24 µM | > 24 µM | > 100 µM | > 24 µM | > 24 µM | > 100 µM | > 24 µM | > 24 µM | > 24 µM |  | C/C=C/C=C/[C@H]1C[C@H](O)CCN1 |  |  | 
